According to ChEMBL document CHEMBL3352401, “Synthesis and antiviral activity of new phenylimidazopyridines and N-benzylidenequinolinamines derived by molecular simplification of phenylimidazo[4,5-g]quinolines” (Eur J Med Chem, 2014):
pEC50: −log10 of the molar value.

Assays:
[1] = Antiviral activity against Human respiratory syncytial virus A2 ATCC VR-1540 infected in Vero 76 cells after 5 days by plaque reduction assays; type: functional, cell-based; conditions: ATCC VR-1540, Vero 76, 120 h
Yellow fever virus = assay: Antiviral activity against Yellow fever virus 17D Stamaril Pasteur J07B01 infected in BHK21 cells assessed as protection from virus-induced cytopathogenicity after 3 to 4 days by MTT method; type: functional, cell-based; conditions: Stamaril Pasteur J07B01, BHK-21
Procedure, shortened: (§1)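 Confluent monolayers grown overnight (BHK-21 at 5×10⁴ cells/well for YFV and Reo-1; MDBK at 3×10⁴ cells/well for BVDV). Infection at m.o.i. 0.01 for 2 h in maintenance MEM-Earle with 0.5% inactivated FBS, then serial compound dilutions added. Viability read by MTT after 3–4 days at 37 °C. EC50 taken from linear regression against untreated controls.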

[2] = Cytotoxicity against mock-infected human MT4 cells assessed as reduction in proliferation after 96 hrs by MTT method; type: cell-based
Procedure, shortened: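 Exponentially growing MT-4 cells seeded at 1 × 10⁵ cells/mL in RPMI-1640 with 10% FBS, penicillin and streptomycin. Held 96 h at 37 °C, 5% CO₂ with or without serial compound dilutions; viability by MTT. Compounds dissolved in DMSO at 100 mM stock, then diluted in medium. CC50 by linear regression.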

[3] = Cytotoxicity against mock-infected bovine MDBK cells assessed as reduction in proliferation after 72 hrs by MTT method; type: cell-based, Bos taurus; conditions: cattle
Procedure, shortened: (§2)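 MDBK and BHK cells seeded at 6 × 10⁵ and 1 × 10⁶ cells/mL respectively. Medium was MEM-Earle with L-glutamine, 1 mM pyruvate and kanamycin, plus 10% horse serum (MDBK) or 10% FBS (BHK). Cells exposed to serial compound dilutions at 37 °C, 5% CO₂; MTT viability read at 72 h. CC50 by linear regression versus untreated controls.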

Coxsackievirus B5 = assay: Antiviral activity against Coxsackievirus B5 Faulkner (ATCC VR-185) infected in Vero 76 cells after 3 days by plaque reduction assays; type: functional, organism-based; conditions: Enterovirus B, Vero 76, 72 h
Human alphaherpesvirus 1 = assay: Antiviral activity against Human herpesvirus 1 strain KOS ATCC VR- 1493 infected in Vero 76 cells after 3 days by plaque reduction assays; type: functional, organism-based; conditions: Human alphaherpesvirus 1, KOS ATCC VR1493, Vero 76, 72 h
[4] = Antiviral activity against Vaccinia virus Lister ATCC VR-1549 infected in Vero 76 cells after 3 days by plaque reduction assays; type: functional, cell-based; conditions: ATCC VR-1549, Vero 76, 72 h
[5] = Antiviral activity against Bovine viral diarrhea virus 1-NADL ATCC VR-534 infected in MDBK cells assessed as protection from virus-induced cytopathogenicity after 3 to 4 days by MTT method; type: functional, cell-based; conditions: Bovine viral diarrhea virus isolates and strains, ATCC VR-534, MDBK; procedure, shortened: as §1
[6] = Cytotoxicity against mock-infected hamster BHK21 cells assessed as reduction in proliferation after 72 hrs by MTT method; type: cell-based, Mesocricetus auratus, BHK-21; procedure, shortened: as §2
[7] = Cytotoxicity against mock-infected African green monkey Vero 76 cells assessed as reduction in proliferation after 48 to 96 hrs by MTT method; type: cell-based; conditions: chlorocebus sabaeus, Vero 76 cells (mock-infected)
Procedure, shortened: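 Vero-76 cells seeded at 4 × 10⁵ cells/mL in D-MEM with L-glutamine, kanamycin and 10% FBS. Incubated at 37 °C, 5% CO₂, with or without serial dilutions of compound; viability read by MTT after 48–96 h. Run in parallel with antiviral assays. CC50 obtained by linear regression of % of untreated control.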

[8] = tested on: Human immunodeficiency virus 1; assay: Antiviral activity against HIV-13B infected in MT4 cells assessed as protection from virus-induced cytopathogenicity after 4 days by MTT method; type: functional, organism-based; conditions: Human immunodeficiency virus 1, 3B, MT4, 96 h
Procedure, shortened: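 HIV-1 IIIB, taken from persistently infected H9/IIIB supernatant. MT-4 cells (1×10⁴/well) in RPMI with serial compound dilutions, infected with 100 CCID50 (m.o.i. 0.01). Viability by MTT after 4 days at 37 °C. EC50 = 50% protection from cytopathogenicity, by linear regression against untreated controls. Compounds kept as 100 mM DMSO stocks, diluted in medium.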

[9] = Antiviral activity against Simian virus 12 3651 (ATCC VR- 214) infected in BHK21 cells assessed as protection from virus-induced cytopathogenicity after 3 to 4 days by MTT method; type: functional, cell-based; conditions: BHK-21; procedure, shortened: as §1
[10] = tested on: Vesicular stomatitis Indiana virus; assay: Antiviral activity against Vesicular stomatitis Indiana virus ATCC VR 158 infected in Vero 76 cells after 2 days by plaque reduction assays; type: functional, organism-based; conditions: ATCC VR 158, Vero 76, 48 h
[11] = tested on: Human poliovirus 1 strain Sabin; assay: Antiviral activity against Poliovirus 1 strain Sabin ATCC VR-1562 infected in Vero 76 cells after 2 days by plaque reduction assays; type: functional, organism-based; conditions: Enterovirus C, ATCC VR-1562, Vero 76, 48 h

| SMILES | pEC50 [1] | pEC50 (Yellow fever virus) | CC50 at 96 h [2] [µM] | CC50 at 72 h [3] [µM] | pEC50 (Coxsackievirus B5) | pEC50 (Human alphaherpesvirus 1) | pEC50 [4] | pEC50 [5] | CC50 at 72 h [6] [µM] | CC50 [7] [µM] | pEC50 [8] | pEC50 [9] | pEC50 [10] | pEC50 [11] |
| --- | --- | --- | --- | --- | --- | --- | --- | --- | --- | --- | --- | --- | --- | --- |
| N#Cc1ccc(/C=N/c2cc3c(=O)cc[nH]c3c(Cl)c2N)cc1 | < 4.00 | < 4.06 | > 100 | > 100 | < 4.00 | < 4.00 | < 4.00 | 4.55 | > 100 | > 100 | < 4.00 | < 4.00 | < 4.00 | < 4.00 |
| Nc1c(/N=C/c2ccc(C(F)(F)F)c([N+](=O)[O-])c2)cc2cccnc2c1Cl | < 4.05 | < 4.12 | 20 | > 100 | 4.80 | < 4.00 | < 4.05 | 4.96 | > 100 | 90 | < 4.00 | < 4.00 | < 4.05 | 4.66 |
| Brc1cnc2[nH]c(C3CCCCC3)nc2c1 | < 4.00 | < 4.00 | > 100 | > 100 | 4.70 | < 4.00 | 4.80 | < 4.00 | > 100 | > 100 | < 4.00 | < 4.00 | < 4.00 | < 4.00 |
| CC(=O)c1ccc(-c2nc3ccncc3[nH]2)cc1 | < 4.00 | < 4.00 | > 100 | > 100 | < 4.00 | < 4.00 | < 4.00 | 5.15 | > 100 | > 100 | < 4.00 | < 4.00 | < 4.00 | < 4.00 |
| N#Cc1ccc(/C=N/c2cc3cccnc3c(Cl)c2N)cc1 | 4.59 | < 4.00 | 46 | > 100 | 4.34 | < 4.00 | < 4.00 | 5.70 | > 100 | > 100 | < 4.00 | < 4.00 | < 4.00 | < 4.00 |
| O=[N+]([O-])c1ccc(-c2nc3cc4cccnc4c(Cl)c3[nH]2)cc1 | < 4.00 | < 4.00 | > 100 | > 100 | < 4.00 | < 4.36 | < 4.00 | 5.92 | > 100 | > 100 | < 4.00 | < 4.00 | < 4.00 | < 4.00 |
| FC(F)(F)c1ccc(-c2nc3cc(Br)cnc3[nH]2)cc1 | < 4.00 | < 4.00 | > 100 | > 100 | < 4.00 | < 4.00 | 5.40 | < 4.00 | > 100 | > 100 | < 4.00 | < 4.00 | < 4.00 | < 4.00 |
| FC(F)(F)c1ccc(-c2nc3cccnc3[nH]2)cc1 | < 4.00 | < 4.00 | > 100 | > 100 | 4.74 | < 4.00 | < 4.00 | < 4.00 | > 100 | > 100 | < 4.00 | < 4.00 | < 4.00 | < 4.00 |
| Brc1cnc2[nH]c(-c3ccoc3)nc2c1 | < 4.40 | < 4.00 | 20 | 40 | < 4.40 | < 4.40 | < 4.40 | 4.40 | > 100 | 40 | 4.70 | < 4.00 | < 4.40 | < 4.40 |
| N#Cc1ccc(-c2nc3cccnc3[nH]2)cc1 | < 4.00 | < 4.00 | > 100 | > 100 | < 4.00 | < 4.00 | < 4.00 | < 4.00 | > 100 | > 100 | < 4.00 | < 4.00 | < 4.00 | < 4.00 |
| Nc1c(/N=C/c2ccc([N+](=O)[O-])cc2)cc2cccnc2c1Cl | 4.85 | < 4.00 | 53 | > 100 | < 4.00 | < 4.00 | 4.06 | 5.77 | > 100 | > 100 | < 4.00 | < 4.00 | < 4.00 | < 4.00 |
| CC(=O)c1ccc(-c2nc3cc(Br)cnc3[nH]2)cc1 | < 4.30 | < 4.00 | 28 | > 100 | < 4.30 | < 4.30 | < 4.30 | < 4.00 | > 100 | 50 | 4.55 | < 4.00 | < 4.30 | < 4.30 |
